How the values were obtained:
[1] = Displacement of [3H]-PN200-110 from voltage-gated calcium channel subunit alpha Cav1.2a (unknown origin) expressed in HEK293 cells after 90 mins by liquid scintillation counting analysis; format: cell-based, Homo sapiens
In short: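 Intact HEK-293 cells stably transfected with a rabbit Cav1.2a (α1c-a) plasmid are used. They are incubated with 0.5 nM (+)-[5-methyl-3H]PN200-110 plus competitor at 0.001−100 μM, from 10⁻² M DMSO stocks diluted in buffer. IC50 values are given as mean ± SEM.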

[2] = species: Cavia porcellus; assay: Displacement of [3H]-PN200-110 from L-type calcium channel in Hartley guinea pig ventricular membrane […] after 90 mins relative to control
[3] = species: Cavia porcellus; assay: Displacement of [3H]-PN200-110 from L-type calcium channel in Hartley guinea pig atrial membrane at 100 uM after 90 mins relative to control; format: cell membranes; conditions: Cardiac atrium
[4] = tested on: Ileum; assay: Relaxant activity in potassium depolarized guinea pig ileum longitudinal smooth muscle assessed as inhibition of calcium-induced contraction; format: functional, tissue-based; conditions: Cavia porcellus
In short: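 K⁺-depolarized (80 mM) guinea pig ileum longitudinal smooth muscle is used. Calcium-induced contraction is measured with cumulative compound addition.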

[5] = tested on: Ileum; assay: Relaxant activity in potassium depolarized guinea pig ileum longitudinal smooth muscle assessed as inhibition of calcium-induced contraction at 5x10'-7 M relative to control; format: functional, Cavia porcellus; design: scale not given: the % may be the effect or the level left
[6] = tested on: Aorta; assay: Relaxant activity in potassium depolarized guinea pig aortic strips assessed as inhibition of calcium-induced contraction at 10^-5 M relative to control; format: functional, Cavia porcellus; design: scale not given: the % may be the effect or the level left
[7] = Negative chronotropic activity in guinea pig right atrium assessed as decrease in atrial rate; format: functional, tissue-based; conditions: Cavia porcellus, Cardiac atrium
In short: (§1)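 Isolated guinea pig atria are used, with left atria driven at 1 Hz. Compounds are added cumulatively. EC50 is derived from log concentration−response curves by Litchfield–Wilcoxon probit analysis, n = 6−7. EC50 is not calculated when the maximal effect is below 50%.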

[8] = Negative chronotropic activity in guinea pig right atrium assessed as decrease in atrial rate at 5x10'-6 M relative to control; format: functional, Cavia porcellus, Cardiac atrium; design: scale not given: the % may be the effect or the level left
[9] = Negative inotropic activity in guinea pig left atrium assessed as decrease in developed tension at 10^-4 M relative to control; format: functional, Cavia porcellus, Cardiac atrium; design: scale not given: the % may be the effect or the level left
[10] = tested on: HEK293; assay: Displacement of [3H]-PN200-110 from voltage-gated calcium channel subunit alpha Cav1.2a (unknown origin) expressed in HEK293 cells at 100 uM after 90 mins by liquid scintillation counting analysis relative to control; format: cell-based; conditions: Homo sapiens
[11] = Displacement of [3H]-PN200-110 from L-type calcium channel dihydropyridine binding site in Wistar rat cortex homogenate after 60 mins by liquid scintillation spectometric analysis; format: tissue-based
In short: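 Competition binding on rat cortex homogenate with (+)-[5-methyl-3H]PN200-110. Compounds are dissolved in DMSO as 10⁻² M stocks and diluted in buffer. Six displacer concentrations are tested, each in triplicate. IC50 is obtained by −log probit analysis and Ki by the Prusoff method. Values are mean ± SEM of 3−5 separate experiments done in triplicate.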

[12] = species: Rattus norvegicus; assay: Displacement of [3H]-PN200-110 from L-type calcium channel dihydropyridine binding site in Wistar rat cortex homogenate at 100 uM after 60 mins by liquid scintillation spectometric analysis relative to control; format: tissue-based
In short: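 Binding on rat cortex homogenate using (+)-[5-methyl-3H]PN200-110. The read-out is percent of maximal radioligand displacement at 100 μM test compound. Compounds are made up as 10⁻² M DMSO stocks and diluted in buffer. Values are from 3−5 separate experiments done in triplicate.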

[13] = Displacement of [3H]-PN200-110 from L-type calcium channel in Hartley guinea pig ventricular membrane […] after 90 mins; design: species or system Cavia porcellus
[14] = Displacement of [3H]-PN200-110 from L-type calcium channel in Hartley guinea pig atrial membrane after 90 mins; format: cell membranes, Cavia porcellus, Cardiac atrium
In short: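 Guinea pig atrial membranes are labelled at the 1,4-DHP site with (+)-[5-methyl-3H]PN200-110 at 0.5 nM. Competitor is added over 0.001−100 μM from 10⁻² M DMSO stocks diluted in buffer. Results are given as IC50 and Ki, mean ± SEM. Student's t-test is applied with P<0.001.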

[15] = tested on: Aorta; assay: Relaxant activity in potassium depolarized guinea pig aortic strips assessed as inhibition of calcium-induced contraction at 10^-6 M relative to control; format: functional, Cavia porcellus; design: scale not given: the % may be the effect or the level left
In short: (§2)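 Guinea pig aortic strips and ileum longitudinal smooth muscle were depolarized with 80 mM K⁺. Calcium-induced contraction was measured with cumulative compound addition, and inhibition was expressed as percent change from control (n = 6−7). Differences from control at each concentration were tested by Student's t-test, P < 0.05, and data are mean SEM.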

[16] = tested on: Ileum; assay: Relaxant activity in potassium depolarized guinea pig ileum longitudinal smooth muscle assessed as inhibition of calcium-induced contraction at 5x10'-9 M relative to control; format: functional, Cavia porcellus; design: scale not given: the % may be the effect or the level left; in short: as §2
[17] = Negative chronotropic activity in guinea pig right atrium assessed as decrease in atrial rate at 10^-7 M relative to control; format: functional, Cavia porcellus, Cardiac atrium; design: scale not given: the % may be the effect or the level left
In short: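 Spontaneously beating isolated guinea pig right atrium. Compounds added cumulatively. The decrease in atrial rate is expressed as percent change from control. At each concentration, the difference from control was tested by Student's t-test, with significance at P<0.05. Data are given as mean SEM.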

[18] = Negative inotropic activity in guinea pig left atrium assessed as decrease in developed tension at 10^-5 M relative to control; format: functional, Cavia porcellus, Cardiac atrium; design: scale not given: the % may be the effect or the level left
[19] = Negative inotropic activity in guinea pig left atrium assessed as decrease in developed tension; format: functional, tissue-based; conditions: Cavia porcellus, Cardiac atrium; in short: as §1
[20] = tested on: Ileum; assay: Relaxant activity in potassium depolarized guinea pig ileum longitudinal smooth muscle assessed as inhibition of calcium-induced contraction at 10^-5 M relative to control; format: functional, Cavia porcellus; design: scale not given: the % may be the effect or the level left
In short: (§3)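 Guinea pig aortic strips and ileum longitudinal smooth muscle are depolarized with 80 mM K⁺. The read-out is percent inhibition of calcium-induced contraction. Aorta is tested at 10⁻⁴ M and ileum at 10⁻⁵ M.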

[21] = tested on: Aorta; assay: Relaxant activity in potassium depolarized guinea pig aortic strips assessed as inhibition of calcium-induced contraction at 10^-4 M relative to control; format: functional, Cavia porcellus; design: scale not given: the % may be the effect or the level left; in short: as §3
[22] = Negative inotropic activity in guinea pig right atrium assessed as decrease in developed tension at 10^-5 M relative to control; format: functional, Cavia porcellus, Cardiac atrium; design: scale not given: the % may be the effect or the level left
In short: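 The read-out is decrease in developed tension of spontaneously beating isolated guinea pig right atrium at 10⁻⁵ M. It is expressed as percent change from control, n = 7−8.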

[23] = Negative inotropic activity in guinea pig right atrium assessed as decrease in developed tension; format: functional, tissue-based; conditions: Cavia porcellus, Cardiac atrium
[24] = Negative chronotropic activity in guinea pig right atrium assessed as decrease in atrial rate at 10^-4 M relative to control; format: functional, Cavia porcellus, Cardiac atrium; design: scale not given: the % may be the effect or the level left
In short: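 The read-out is decrease in rate of spontaneously beating isolated guinea pig right atrium at 10⁻⁴ M. It is expressed as percent change from control, n = 7−8.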

Compound: COC(=O)C1=C(C)NC(C)=C(C(=O)OC)C1c1c(-c2cccs2)nc2sccn12
- IC50 [1]: 2150 nM
- Ki [1]: 710 nM
- %max [2]: < 50%
- %max [3]: < 50%
- IC50 [4]: 110 nM
- Activity [5]: 91%
- Activity [6]: 23%
- EC50 [7]: 1300 nM
- Activity [8]: 85%
- Activity [9]: 46%
- %max [10]: 50%

Compound: COC(=O)C1=C(C)NC(C)=C(C(=O)OC)C1c1ccccc1[N+](=O)[O-] [NIFEDIPINE]
- IC50 [11]: 6.1 nM
- Ki [11]: 1.9 nM
- %max [12]: 92%
- IC50 [1]: 86 nM
- Ki [1]: 32 nM
- IC50 [13]: 5.7 nM
- Ki [13]: 2 nM
- %max [2]: 80%
- IC50 [14]: 5.1 nM
- Ki [14]: 1.5 nM
- %max [3]: 72%
- Activity [15]: 82%
- Activity [16]: 70%
- EC50 [7]: 39 nM
- Activity [17]: 85%
- Activity [18]: 97%
- EC50 [19]: 260 nM
- %max [10]: 75%

Compound: COC(=O)C1=C(C)NC(C)=C(C(=O)OC)C1c1c(-c2c(Cl)csc2Cl)nc2sc(C)cn12
- IC50 [4]: 3230 nM
- Activity [20]: 87%
- Activity [21]: 31%
- Activity [22]: 82%
- EC50 [23]: 730 nM
- Activity [24]: 22%
- Activity [18]: 60%
- EC50 [19]: 310 nM

Source: ChEMBL document CHEMBL2380289, “Ligand based approach to L-type calcium channel by imidazo[2,1-b]thiazole-1,4-dihydropyridines: from heart activity to brain affinity” (J Med Chem, 2013)
